# Cneo AK release: Cryptococcus neoformans cell lysis inducers, primary screen, AK release luminescence, single concentration; C. neoformans lysis, adenylate kinase release luminescence, 4 h; normalised: neutral wells 0, clomiphene wells 100; lysis activity, % at 15 µM; actives 0.2% (n = 360,000); AID 651654, 2012;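 active = mean lysis activity across replicates of at least 80%, whatever share of replicates individually reach that level; inactive = mean lysis activity below 80%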
#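 Assay system: log-phase C. neoformans yeast / Quantity: yeast cell density of 5 × 10^6 cells/mL / Medium: fresh YPD growth medium / Compound: single dose / Timing: static 4 h at 37 °C with compound, 1 h detection / Measured by: adenylate kinase release luminescence / Read-out: lysis from increased AK signal / Benchmarks: Clomiphene as positive lysis control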
# CAL PDZ FP-1: CAL PDZ peptide-binding inhibitors, primary screen, biochemical, fluorescence polarization, Cer-tagged CAL PDZ, HTS; Golgi-associated PDZ and coiled-coil motif-containing protein (Homo sapiens), Q9HD26; purified CAL PDZ, TMR-peptide fluorescence polarization, 1 h; inhibition, % at 20 µM; actives 0.02% (n = 330,000); AID 504414, 2011;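 active = highest replicate inhibition of at least 40%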;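 note: plate controls were DMSO neutral control wells for no effect and unlabeled competitor peptide control wells for full effect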
#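 material = purified tagged CAL PDZ domain construct (CerCALP) | compound dosing = 20 µM, one dose | times = 1 h at RT | measured by = fluorescence polarization from S- and P-plane intensities, G-factor corrected | read-out = inhibition from polarization loss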
# CAL PDZ FP-2: untagged CAL PDZ binding inhibitors, primary screen, biochemical, fluorescence polarization, HTS; actives 0.92% (n = 300,000); inhibition, % at 24.9 µM; AID 602252, 2012; purified CAL PDZ, TMR-peptide fluorescence polarization, 1 h; Golgi-associated PDZ and coiled-coil motif-containing protein (Homo sapiens), Q9HD26;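 active = mean inhibition of at least 30% with at least half of replicates also reaching 30%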;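 note: 0% = DMSO neutral control and 100% = excess unlabeled competitor peptide PRC23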
# PglD inh: C. jejuni PglD acetyltransferase inhibitors, primary screen, biochemical, DTNB colorimetric, single point. UDP-N-acetylbacillosamine N-acetyltransferase PglD (Campylobacter jejuni). purified PglD enzyme, DTNB colorimetric CoA detection. inhibition, % at 12.5 µM. actives 0.098% (n = 360,000); in the data active = inhibition above about 16%, passing the limit was not always enough
# miR122 inh: miR-122 Renilla sensor signal increase in Huh7, primary screen, miR-122 inhibitor project, cell-based, single point, plate reader. activation (reporter increase), % at 12.5 µM. Huh7 miR-122 Renilla luciferase sensor, 48 h; neutral wells = 0, positive control = 100. actives 0.3% (n = 340,000);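 active = mean replicate activation score at least 90 and every replicate individually at or above 90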;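 note: higher luciferase means less miR-122 activity so hits act as miR-122 inhibitors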
# * hit, by the source's call; . = no result given; [ ] = remark or other dose. An excerpt weighted towards active compounds, which were near 1.1% of everything screened.
SMILES,Cneo AK release,CAL PDZ FP-1,CAL PDZ FP-2,PglD inh,miR122 inh
CCCNC(=S)Nc1ccc(Cl)cc1C,.,-1.4,49.5*,.,.
CC(C)C(=O)Nc1cc(S(=O)(=O)Nc2cccc(Cl)c2)ccc1Cl,1.5,-2.2,-0.9,2.4,255.8*
CCCC#Cc1cnc2c(c1)C(=O)N([C@@H](C)CO)C[C@H](C)[C@H](CN(C)C(=O)Nc1c(C)noc1C)O2,-0.9,.,.,6.5,-1.2[16.7 µM]
CC(C)(C)c1ccc(C(=O)N/C(=C\c2cccc([N+](=O)[O-])c2)C(=O)Nc2cccc(C(=O)O)c2)cc1,-3.0,-0.8,.,36.4*,-2.9
CNC[C@@H]1Oc2c(NS(=O)(=O)c3cccs3)cccc2C(=O)N([C@H](C)CO)C[C@H]1C,-2.0,.,.,2.9,-1.2[16.7 µM]
CN1C(=O)c2cc(NC(=O)Cc3ccccc3)ccc2OC[C@@H]2O[C@H](CC(=O)NCC3CC3)CC[C@@H]21,-2.4,.,.,-0.5,233.3*[16.7 µM]
CC(C)n1cc(/C=N/Nc2ccc(C(=O)O)cc2)c2ccccc21,-1.6,0.2,71.4*,-5.4,12.5
Cc1c(N(C)S(=O)(=O)c2ccc(Cl)c(C(=O)NCC(C)(C)N3CCOCC3)c2)c(=O)n(-c2ccccc2)n1C,0.4,-0.9,35.1*,-0.3,-1.9
CN1c2ccc(-c3cccc(F)c3)cc2[C@H]2[C@H](CCN2C(=O)C2CC2)[C@H]1CO,-0.7,.,.,2.0,99.8*[16.7 µM]
CC(=O)C1=C(C)Nc2ncnn2C1c1ccccc1Cl (stereo unspecified),-0.9,-0.7,-4.8,-0.4,-0.8
CN1CCc2c(sc(N)c2C(=O)c2ccc(Cl)cc2)C1,164.3*,-0.3,-2.5,3.4,1.9
O=C(Nc1cccnc1)c1cc(-c2ccccc2)on1,-2.4,.,122.3*,-4.9,-1.8
CCC/C(=N\NC(=O)CNC(=O)c1ccc(Cl)cc1)c1ccccc1,.,-0.7,78.5*,.,.
COc1ccc(NC(=O)NNC(=O)COc2ccc(Cl)cc2C)cc1OC,0.0,-0.7,-1.6,-1.0,-5.7
C/C(Cl)=C\Cn1c(O)c(N=NC(N)=S)c2ccccc21,.,0.6,75.6*,.,.
O=C(c1cccc(F)c1)N1CC[C@@H]2[C@@H](CO)Nc3ccc(C#Cc4ccc(F)cc4)cc3[C@@H]21,-1.4,.,.,-3.6,-4.5[16.7 µM]
CC(C)CC#Cc1cnc2c(c1)C(=O)N([C@H](C)CO)C[C@@H](C)[C@H](CN(C)C(=O)c1ccc(F)cc1)O2,0.5,.,.,-0.9,-0.8[16.7 µM]
CN(C)CC(=O)N[C@H]1C=C[C@@H](CC(=O)NCc2ccccc2F)O[C@@H]1CO,4.3,.,.,-1.8,.
O=C(Nc1ccc(Cl)c(S(=O)(=O)N2CCCC2)c1)c1nn(CCO)c(=O)c2ccccc12,-0.7,-3.5,38.6*,6.1,-3.6
CCC(C(=O)NN1C(=O)c2ccccc2C1=O)c1ccccc1 (stereo unspecified),-0.9,45.4*,-5.9,2.9,.
O=C(Nc1nc2c(s1)CCc1ccccc1-2)c1ccco1,-5.9,-2.1,3.2,-2.4,98.2*
Cc1ccccc1NS(=O)(=O)c1cc(C(=O)NCc2ccco2)ccc1C,-1.8,-2.0,-1.8,1.1,70.8
Cc1ccc(C(=O)Nc2ccccc2C(=O)O)cc1S(=O)(=O)Nc1ccccc1,1.7,-3.2,-10.8,2.6,91.7*
COc1ccc(-n2nc(C(=O)NCC(=O)N3CCC(C)CC3)c3ccccc3c2=O)cc1,-2.8,-1.7,46.7*,-4.2,-7.1
Cn1c(CN2CCCC2)nc2cc(NC(=O)COc3ccc(Cl)cc3)ccc21,9.3,-2.7,-0.6,12.4,.
SMILES,Cneo AK release,CAL PDZ FP-1,CAL PDZ FP-2,PglD inh,miR122 inh
O=C(NCC(=O)N1CCN(c2ccccc2F)CC1)c1ccco1,-2.1,-0.8,70.9*,-6.9,-3.1
O=C(/C=C/c1cccc2ccccc12)N1CCOCC1,.,-0.7,48.7*,.,.
CCCN(C)C[C@H]1OCCCC[C@@H](C)Oc2ccc(NC(=O)Nc3ccccc3)cc2C(=O)N([C@@H](C)CO)C[C@H]1C,5.3,.,.,6.2,0.9[16.7 µM]
CN1c2ccc(-c3cccc(F)c3)cc2[C@H]2[C@H](CCN2C(=O)c2ccccc2F)[C@H]1CO,-11.5,.,.,5.2,106.7*[16.7 µM]
COc1cccc(C(=O)Nc2ccc3c(c2)C(=O)N(C)[C@H]2CC[C@@H](CC(=O)NCCCN4CCOCC4)O[C@@H]2CO3)c1,-2.4,.,.,-4.3,.
Cn1c(N)c(C(=O)COC(=O)Cc2ccc(Br)cc2)c(=O)n(C)c1=O,-1.0,-2.7,-2.1,6.3,-5.1
Cc1cccc(S(=O)(=O)C(C#N)c2nc3ccccc3nc2N2CCCC2)c1 (stereo unspecified),-0.6,-0.5,-0.7,4.2,118.6*
Cc1cc(C(=O)COc2ccccc2C(N)=O)c(C)n1C1CC1,.,-5.2,0.1,.,.
COc1cc(C2C3=C(COC3=O)Oc3cc4c(cc32)OCO4)cc(OC)c1OC(C)=O (stereo unspecified),.,-1.0,-3.8,.,100.9*
O=C(CNC1CCCCC1)Nc1ccc([N+](=O)[O-])cc1C(=O)Nc1ccccc1F,-4.5,-1.7,62.6*,-0.1,14.8
COc1ccc(S(=O)(=O)Nc2ccc3c(c2)C(=O)N(C)C[C@H](OC)[C@@H](C)CN[C@H](C)CO3)cc1,-45.6,.,.,-0.6,.
COc1ccc(-c2c(O)c(C#N)c(-c3ccccc3)n(-c3ccc(OC)cc3)c2=O)cc1,5.5,-2.5,0.0,-6.3,97.2*
COC(=O)c1ccc(/C=N/OCC(=O)NC2CCCC(C)C2C)cc1 (stereo unspecified),1.2,.,-4.7,.,30.4
COCCn1c(C)cc(C(=O)COC(=O)c2cc3c(s2)CCC3)c1C,-1.0,-5.2,-1.2,1.9,314.7*
C[C@@H]1CN([C@@H](C)CO)C(=O)c2cc(N(C)C)ccc2O[C@@H]1CN(C)C,-5.9,.,.,-1.4,-4.1[16.7 µM]
Cn1cnc(S(=O)(=O)N2C[C@@H](O)COC[C@@H]3O[C@@H](CC(=O)NCc4cc(F)cc(F)c4)CC[C@H]32)c1,-3.1,.,.,3.7,-2.3[16.7 µM]
COc1ccc(NS(=O)(=O)c2ccc(OC)c3ccccc23)cn1,1.8,.,1.2,-4.9,356.4*
C[C@@H]1CN([C@@H](C)CO)C(=O)c2cccc(NC(=O)c3ccncc3)c2O[C@@H]1CN(C)Cc1ccc(-c2ccccc2)cc1,6.8,-1.2,-2.1,-4.6,-3.4[16.7 µM]

# Source: PubChem BioAssay (Broad Institute)
